Calls of active or inactive are those of the source. The calls are words filed in the database; no cut-off is given here.
Key:
INS1 [1] = experiment: Cytoprotective activity in endoplasmic reticulum stressed rat INS-1 cells assessed as rescue from tunicamycin-mediated reduction in cell survival after 72 hrs by CellTiter-Glo assay; details: INS1, 72 h
INS1 [2] = experiment: Cytoprotective activity in endoplasmic reticulum stressed rat INS-1 cells assessed as rescue from tunicamycin-mediated reduction in cell viability at 10 uM after 72 hrs by CellTiter-Glo assay relative to control; assay type: functional
Procedure, shortened: (§1)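 INS-1 cells seeded at 3 × 10³/well and exposed for 72 h to Tm 0.1 μg/ml plus compound. Viability measured as ATP by CellTiter-Glo. Tm alone was set to 0% and DMSO without Tm to 100% rescue. Values are the mean of three experiments. EC50 was derived for survival.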

INS1 [3] = experiment: Cytoprotective activity in endoplasmic reticulum stressed rat INS-1 cells assessed as rescue from tunicamycin-mediated reduction in cell viability at 40 uM after 72 hrs by CellTiter-Glo assay relative to control; assay type: functional; procedure, shortened: as §1
INS1 [4] = experiment: Cytoprotective activity in endoplasmic reticulum stressed rat INS-1 cells assessed as rescue from tunicamycin-mediated reduction in cell viability at 20 uM after 72 hrs by CellTiter-Glo assay relative to control; assay type: functional; procedure, shortened: as §1
HEK293 [5] = experiment: Inhibition of endoplasmic reticulum stress-mediated upregulation of CHOP mRNA expression in tunicamycin-treated HEK293 cells after 2 to 8 hrs by qRT-PCR method; assay type: functional, cell-based; details: Homo sapiens
Procedure, shortened: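 HEK293 cells seeded at 4 × 10⁵/well and treated with Tm 1 μg/ml plus 20 μM compound or DMSO for the indicated times. CHOP mRNA was measured by qRT-PCR (2 μg RNA reverse transcribed), normalized to human cyclophilin A, and reported as fold change. Means ± SD of triplicates.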

HEK293 [6] = experiment: Inhibition of endoplasmic reticulum stress-mediated upregulation of CHOP gene expression in tunicamycin-treated HEK293 cells after 24 hrs by bright-glo luciferase reporter gene assay; assay type: functional, cell-based; details: Homo sapiens, HEK293, 24 h
Procedure, shortened: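 HEK293 cells stably carrying a CHOP promoter-luciferase reporter were seeded at 7 × 10³/well and incubated 16 h. Compound at indicated concentrations and Tm 1 μg/mL were added, and luciferase read by Bright-Glo 24 h later. IC50 determined for CHOP-Luc inhibition.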

INS1 [7] = experiment: Cytoprotective activity in endoplasmic reticulum stressed rat INS-1 cells assessed as rescue from tunicamycin-mediated reduction in cell viability at 5 uM after 72 hrs by CellTiter-Glo assay relative to control; assay type: functional; procedure, shortened: as §1
[8] = Inhibition of endoplasmic reticulum stress-mediated upregulation of CHOP mRNA expression in tunicamycin-treated rat INS-1 cells at 20 uM after 2 to 8 hrs by qRT-PCR method; assay type: functional, cell-based; details: INS1
[9] = Inhibition of endoplasmic reticulum stress-mediated upregulation of CHOP mRNA expression in tunicamycin-treated rat INS-1 cells at 5 to 20 uM after 8 hrs by qRT-PCR method; assay type: functional, cell-based; details: INS1
Procedure, shortened: (§2)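 INS-1 cells seeded at 4 × 10⁵/well and treated with Tm 0.1 μg/ml plus compound, either for 8 h at indicated concentrations or for indicated times at 10 μM. CHOP mRNA was measured by qRT-PCR with rat primers, normalized to rat cyclophilin A, and reported as fold change.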

[10] = Inhibition of endoplasmic reticulum stress-mediated upregulation of CHOP mRNA expression in tunicamycin-treated rat INS-1 cells at 10 uM after 2 to 8 hrs by qRT-PCR method; assay type: functional, cell-based; details: INS1; procedure, shortened: as §2

Structure (SMILES)	EC50 (INS1 [1])	%max (INS1 [2])	other results
COc1ccccc1-n1nnc(C(=O)Nc2c(C)cccc2C)c1C	0.6 µM	28%	–
CCc1ccc(-n2nnc(C(=O)Nc3ccccc3C)c2C)cc1	3.2 µM	62%	–
Cc1cccc(C)c1NC(=O)c1nnn(-c2ccccc2F)c1C	1.4 µM	–	%max (INS1 [3]): 23%
CCc1cccc(C)c1NC(=O)c1nnn(-c2ccccc2Cl)c1C	2.5 µM	–	%max (INS1 [3]): 55%
CCc1ccc(-n2nnc(C(=O)Nc3ccc(F)cc3)c2C)cc1	2.7 µM	82%	–
Cc1c(Cl)cccc1NC(=O)c1nnn(-c2ccc(F)cc2)c1C	8.4 µM	–	%max (INS1 [4]): 87%
Cc1c(C(=O)Nc2cccc(F)c2)nnn1-c1ccc(C(C)C)cc1	1.3 µM	–	inhibition (HEK293 [5]): Active; IC50 (HEK293 [6]): 0.013 µM; %max (INS1 [7]): 33%
Cc1ccc(-n2nnc(C(=O)Nc3ccccc3C)c2C)cc1C	3.1 µM	56%	–
CCOc1ccccc1-n1nnc(C(=O)Nc2cccc(Cl)c2C)c1C	8.7 µM	–	%max (INS1 [4]): 52%
Cc1c(C(=O)Nc2ccccc2)nnn1-c1ccccc1F	23 µM	–	%max (INS1 [3]): 31%; IC50 (HEK293 [6]): 1.1 µM
Cc1ccc(-n2nnc(C(=O)Nc3c(C)cccc3C)c2C)cc1	1.7 µM	–	%max (INS1 [4]): 73%
Cc1c(Cl)cccc1NC(=O)c1nnn(-c2ccccc2F)c1C	6.5 µM	–	%max (INS1 [4]): 92%
CCc1ccc(-n2nnc(C(=O)Nc3cccc(Cl)c3C)c2C)cc1	7.8 µM	88%	–
Cc1ccc(-n2nnc(C(=O)Nc3cccc(Cl)c3C)c2C)cc1	2.8 µM	56%	–
CCc1cccc(C)c1NC(=O)c1nnn(-c2ccccc2)c1C	5.8 µM	–	%max (INS1 [3]): 36%
Cc1ccc(-n2nnc(C(=O)Nc3cccc(Cl)c3C)c2C)c(C)c1	2.5 µM	92%	–
CCc1cccc(C)c1NC(=O)c1nnn(-c2ccccc2OC)c1C	1 µM	–	%max (INS1 [4]): 38%
CCc1cccc(C)c1NC(=O)c1nnn(-c2cccc(Cl)c2C)c1C	–	97%	inhibition [8]: Active
Cc1cccc(C)c1NC(=O)c1nnn(-c2ccc(Cl)cc2)c1C	5.2 µM	–	%max (INS1 [3]): 57%
CCc1ccc(-n2nnc(C(=O)Nc3ccccc3CC)c2C)cc1	4.2 µM	91%	–
CCc1ccc(-n2nnc(C(=O)Nc3ccc(C(=O)O)cc3)c2C)cc1	–	0%	inhibition [9]: inactive
Cc1c(C(=O)Nc2ccc(F)cc2)nnn1-c1ccc(C(C)C)cc1	3.5 µM	29%	–
Cc1cccc(C)c1NC(=O)c1nnn(-c2cccc(Cl)c2C)c1C	9 µM	–	%max (INS1 [3]): 88%
CCc1cccc(C)c1NC(=O)c1nnn(-c2ccc(F)cc2)c1C	–	–	%max (INS1 [4]): 28%

Structure (SMILES)	EC50 (INS1 [1])	%max (INS1 [2])	other results
Cc1c(C(=O)Nc2ccccc2F)nnn1-c1ccc(C(C)C)cc1	2.1 µM	–	IC50 (HEK293 [6]): 0.035 µM; %max (INS1 [7]): 29%
Cc1c(C(=O)Nc2ccccc2)nnn1-c1ccccc1	9.5 µM	–	%max (INS1 [4]): 12%; IC50 (HEK293 [6]): 1.5 µM
CCc1ccc(-n2nnc(C(=O)Nc3ccc(C(=O)OC)cc3)c2C)cc1	–	14%	inhibition [9]: inactive
CCc1ccc(-n2nnc(C(=O)Nc3ccc(C)cc3)c2C)cc1	–	18%	–
CCc1ccc(-n2nnc(C(=O)Nc3ccccc3Cl)c2C)cc1	0.6 µM	–	%max (INS1 [7]): 19%
CCc1ccc(-n2nnc(C(=O)Nc3cccc(OC)c3)c2C)cc1	3.7 µM	31%	–
CCc1ccc(-n2nnc(C(=O)Nc3ccc(Cl)cc3Cl)c2C)cc1	–	12%	–
CCc1ccc(-n2nnc(C(=O)Nc3cccc(C)c3)c2C)cc1	2.1 µM	–	%max (INS1 [7]): 72%
Cc1cccc(NC(=O)c2nnn(-c3ccc(C(C)C)cc3)c2C)c1	3.2 µM	35%	–
Cc1c(Cl)cccc1NC(=O)c1nnn(-c2ccccc2Cl)c1C	3.1 µM	–	inhibition [8]: Active; %max (INS1 [4]): 94%
CCOc1ccccc1-n1nnc(C(=O)Nc2c(C)cccc2CC)c1C	–	–	%max (INS1 [3]): 50%
CCc1cccc(C)c1NC(=O)c1nnn(-c2ccc(Cl)cc2)c1C	–	–	%max (INS1 [3]): 66%
CCc1ccc(-n2nnc(C(=O)Nc3cc(C)ccc3C)c2C)cc1	1.6 µM	90%	inhibition [10]: Active
Cc1cccc(C)c1NC(=O)c1nnn(-c2ccccc2Cl)c1C	9.1 µM	–	%max (INS1 [3]): 44%
Cc1ccccc1NC(=O)c1nnn(-c2ccc(C(C)C)cc2)c1C	2.6 µM	54%	–
CCc1ccc(-n2nnc(C(=O)Nc3c(C)cccc3C)c2C)cc1	4.6 µM	–	%max (INS1 [4]): 80%
COc1ccc(-n2nnc(C(=O)Nc3cccc(Cl)c3C)c2C)cc1	5.2 µM	–	%max (INS1 [4]): 81%
CCc1cccc(C)c1NC(=O)c1nnn(-c2ccc(OC)cc2)c1C	–	–	%max (INS1 [4]): 39%
CCc1cccc(C)c1NC(=O)c1nnn(-c2ccc(C)cc2)c1C	–	–	%max (INS1 [3]): 82%
CCc1ccc(-n2nnc(C(=O)Nc3ccc(OC)cc3)c2C)cc1	–	–	%max (INS1 [7]): 21%
Cc1ccccc1NC(=O)c1nnn(-c2ccccc2F)c1C	8 µM	–	%max (INS1 [3]): 40%
CCCCc1ccc(-n2nnc(C(=O)Nc3ccccc3F)c2C)cc1	3.5 µM	30%	–
CCc1ccc(-n2nnc(C(=O)Nc3ccc(NC(C)=O)cc3)c2C)cc1	–	15%	–

— ChEMBL document CHEMBL3797120, “Identification of 1,2,3-triazole derivatives that protect pancreatic β cells against endoplasmic reticulum stress-mediated dysfunction and death through the inhibition of C/EBP-homologous protein expression” (Bioorg Med Chem, 2016)
